Starred links: 1 amine or outer side, 2 acyl side, 3 side chain; linkers in the order of their positions; H or OH if unused. Positions of bridges follow the written chain, without caps; N, C: chain ends. Non-standard residues stand in square brackets, D forms with d. Residues, ends and D or L forms follow the SMILES beside them. βAsp = O=C(O)[C@H](CC(=O)[*:2])N[*:1]; Asu = N[C@@H](CCCCCC(=O)O)C(=O)O; Pen = CC(C)(S)[C@H](N)C(=O)O; hCys = N[C@@H](CCS)C(=O)O; X2 = O=C(CCC[*:2])[*:1]; X1 = O=C(CC[*:2])[*:1]; CO = O=C([*:1])[*:2]

The target in experiment [1] is T1, Atrial natriuretic peptide receptor 3 (Mus musculus, UniProt P70180).
T1 sequence (P70180 whole entry): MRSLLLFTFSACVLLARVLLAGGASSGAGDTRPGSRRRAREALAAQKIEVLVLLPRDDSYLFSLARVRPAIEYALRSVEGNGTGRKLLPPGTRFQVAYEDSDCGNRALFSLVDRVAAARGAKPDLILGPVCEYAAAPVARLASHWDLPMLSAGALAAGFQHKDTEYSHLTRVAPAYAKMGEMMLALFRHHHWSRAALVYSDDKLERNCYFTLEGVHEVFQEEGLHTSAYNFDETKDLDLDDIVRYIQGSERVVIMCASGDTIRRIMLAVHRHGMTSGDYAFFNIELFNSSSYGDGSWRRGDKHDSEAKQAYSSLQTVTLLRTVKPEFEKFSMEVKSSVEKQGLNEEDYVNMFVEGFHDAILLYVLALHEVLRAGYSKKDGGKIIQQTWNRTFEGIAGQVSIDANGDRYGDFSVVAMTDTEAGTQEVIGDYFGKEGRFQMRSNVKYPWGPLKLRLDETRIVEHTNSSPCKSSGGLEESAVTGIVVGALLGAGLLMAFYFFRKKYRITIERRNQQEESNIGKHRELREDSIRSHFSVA
In words: Binding affinity was determined based on the displacement of [125]r-ANF (99-126) from binding sites on mouse fibroblasts (NIH 3T3) cells (Atrionatriuretic peptide receptor C).

Experiment [2] is filed under the species Oryctolagus cuniculus. In words: Compound was tested for the inhibition of the stimulated contractions of the superfused rabbit thoracic aortic rings. It is filed as functional, Aorta. In a few lines: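 Rabbit thoracic aorta rings (4 mm) were held isometrically at 10-g resting tension, superfused and precontracted with phenylephrine. Test peptide was added to the superfusate above the tissue in successively higher doses after each recovery. Doses were based on peptide content. EC50 came from the dose-response curve, mean of three determinations ± SEM.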

Experiment [3] addresses T2, Atrial natriuretic peptide receptor 2 (Bos taurus, UniProt P46197).
T2 sequence (P46197 whole entry): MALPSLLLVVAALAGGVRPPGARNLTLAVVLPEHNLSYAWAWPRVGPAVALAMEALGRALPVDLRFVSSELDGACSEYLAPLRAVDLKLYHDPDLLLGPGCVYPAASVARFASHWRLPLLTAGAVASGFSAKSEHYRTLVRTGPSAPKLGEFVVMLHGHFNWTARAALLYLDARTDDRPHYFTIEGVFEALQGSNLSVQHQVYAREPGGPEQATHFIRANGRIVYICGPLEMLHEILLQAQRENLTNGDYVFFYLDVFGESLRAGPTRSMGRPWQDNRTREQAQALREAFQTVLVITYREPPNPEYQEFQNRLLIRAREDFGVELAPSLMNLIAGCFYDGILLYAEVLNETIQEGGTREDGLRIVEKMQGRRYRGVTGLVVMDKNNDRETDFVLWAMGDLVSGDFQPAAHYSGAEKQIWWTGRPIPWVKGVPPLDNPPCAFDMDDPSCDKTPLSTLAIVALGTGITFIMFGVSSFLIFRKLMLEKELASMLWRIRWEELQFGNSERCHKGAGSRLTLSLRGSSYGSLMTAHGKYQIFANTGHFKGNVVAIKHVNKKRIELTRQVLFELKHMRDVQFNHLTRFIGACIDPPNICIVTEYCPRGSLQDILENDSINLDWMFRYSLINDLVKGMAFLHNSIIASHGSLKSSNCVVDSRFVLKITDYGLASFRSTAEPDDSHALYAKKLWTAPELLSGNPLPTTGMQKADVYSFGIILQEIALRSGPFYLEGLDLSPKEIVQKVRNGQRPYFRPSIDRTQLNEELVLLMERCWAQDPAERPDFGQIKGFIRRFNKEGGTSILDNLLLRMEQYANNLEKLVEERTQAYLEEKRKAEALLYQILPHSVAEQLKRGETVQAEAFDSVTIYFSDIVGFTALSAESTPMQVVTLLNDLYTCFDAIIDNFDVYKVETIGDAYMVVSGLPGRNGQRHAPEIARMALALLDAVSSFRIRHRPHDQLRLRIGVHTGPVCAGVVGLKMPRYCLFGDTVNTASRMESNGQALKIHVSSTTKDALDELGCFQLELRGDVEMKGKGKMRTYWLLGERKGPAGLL
In words: Binding affinity was determined based on the displacement of [125]r-ANF (99-126) from binding sites on bovine adrenal zona glomerulosa cell membranes (Atrionatriuretic peptide receptor B).

Experiment [4] is filed under the species Rattus norvegicus. In words: Compound was tested for the Na+ excretion for treated over control animals. It is filed as functional. The procedure, abridged:
(§1)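 Male Sprague-Dawley rats (300-325 g) under halothane/lidocaine had femoral artery, femoral vein and bladder cannulated. After at least 1 h of recovery in restraint, they received Ringer's (1.2 mL/h), with 10-min urine collections over a 30-min control period. Infusion of 0.5 μg/kg per min for 30 min and a 30-min Ringer's recovery followed. Na+, K+ and Cl- were measured with an electrolyte analyzer, reported as treated minus control μmol/sample. Volume ratio is treated/control over three consecutive 10-min samples, six animals.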

The species named for experiment [5] is Rattus norvegicus. In words: Compound was tested for the K+ excretion for treated over control animals. It is filed as functional. In a few lines:
as §1

Experiment [6] is filed under the species Rattus norvegicus. In words: Compound was tested for antihypertensive activity in DOCA nephrectomized rats. It is filed as functional. The procedure, abridged: (§2)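 Rats were anesthetized with halothane after skin infiltration with 2% lidocaine, and the femoral artery and vein were cannulated. After recovery, arterial pressure was recorded. A saline control period was followed by i.v. infusion in 30-min steps at 0.1, 0.2, 0.5 and 1.0 μg/kg per min (70 μL/kg per min). Hydralazine (100 μg/kg per min) was given for standardization. ED50 is in nmol/kg per min, from six animals.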

The species entered for experiment [7] is Rattus norvegicus. In words: Compound was tested for antihypertensive activity in 5/6 nephrectomized rats. It is filed as functional. In a few lines: as §2

With `CC[C@H](C)[C@@H]1NC(=O)[C@H](CCCN=C(N)N)NC(=O)[C@H](CC(=O)O)NC(=O)[C@H]([C@@H](C)CC)NC(=O)[C@H](CCCN=C(N)N)NC(=O)CNC(=O)CNC(=O)[C@H](Cc2ccccc2)NC(=O)CCCSC[C@@H](C(=O)N[C@@H](CC(N)=O)C(=O)N[C@@H](CO)C(=O)N[C@@H](Cc2ccccc2)C(=O)N[C@@H](CCCN=C(N)N)C(=O)N[C@@H](Cc2ccc(O)cc2)C(=O)O)NC(=O)CNC(=O)[C@H](CC(C)C)NC(=O)CNC(=O)[C@H](CO)NC(=O)[C@H](CCC(N)=O)NC(=O)[C@H](C)NC(=O)CNC1=O` (FGGRIDRIGAQSGLGCNSFRY-OH; linker N-16 via X2), the IC50 came to 0.56 nM in experiment [1] and 6.17 nM in experiment [3]. Besides, in experiment [2], the EC50 is 2.6e-10 M 50ul-1.
In the case of `CC[C@H](C)[C@@H]1NC(=O)[C@H](CCCN=C(N)N)NC(=O)[C@H](CC(=O)O)NC(=O)[C@H]([C@@H](C)CC)NC(=O)[C@H](CCCN=C(N)N)NC(=O)CNC(=O)CNC(=O)[C@H](Cc2ccccc2)NC(=O)CCCCC[C@@H](C(=O)N[C@@H](CC(N)=O)C(=O)N[C@@H](CO)C(=O)N[C@@H](Cc2ccccc2)C(=O)N[C@@H](CCCN=C(N)N)C(=O)N[C@@H](Cc2ccc(O)cc2)C(=O)O)NC(=O)CNC(=O)[C@H](CC(C)C)NC(=O)CNC(=O)[C@H](CO)NC(=O)[C@H](CCC(N)=O)NC(=O)[C@H](C)NC(=O)CNC1=O` (FGGRIDRIGAQSGLG[Asu]NSFRY-OH; lactam N-16), the figures for the IC50 in experiment [1] and in experiment [3] were 0.78 nM and 28.8 nM, respectively. The same compound registered an EC50 in experiment [2] of 4.8e-10 M 50ul-1.
On to `CC[C@H](C)[C@@H]1NC(=O)[C@H](CCCN=C(N)N)NC(=O)[C@H](CC(=O)O)NC(=O)[C@H]([C@@H](C)CC)NC(=O)[C@H](CCCN=C(N)N)NC(=O)CNC(=O)CNC(=O)[C@H](Cc2ccccc2)NC(=O)[C@@H](NC(=O)[C@H](CO)NC(=O)[C@@H](N)CO)CSSC[C@@H](C(=O)N[C@@H](CC(N)=O)C(=O)N[C@@H](CO)C(=O)N[C@@H](Cc2ccccc2)C(=O)N[C@@H](CCCN=C(N)N)C(=O)N[C@@H](Cc2ccc(O)cc2)C(=O)O)NC(=O)CNC(=O)[C@H](CC(C)C)NC(=O)CNC(=O)[C@H](CO)NC(=O)[C@H](CCC(N)=O)NC(=O)[C@H](C)NC(=O)CNC1=O` (H-SSCFGGRIDRIGAQSGLGCNSFRY-OH; disulfide 3-19) [listing 1 of 2 here], for which the IC50 is 0.35 nM in experiment [1] and 1.37 nM in experiment [3].
`CC[C@H](C)[C@@H]1NC(=O)[C@H](CCCN=C(N)N)NC(=O)[C@H](CC(=O)O)NC(=O)[C@H]([C@@H](C)CC)NC(=O)[C@H](CCCN=C(N)N)NC(=O)CNC(=O)CNC(=O)[C@H](Cc2ccccc2)NC(=O)CCCSC(C)(C)[C@@H](C(=O)N[C@@H](CC(N)=O)C(=O)N[C@@H](CO)C(=O)N[C@@H](Cc2ccccc2)C(=O)N[C@@H](CCCN=C(N)N)C(=O)N[C@@H](Cc2ccc(O)cc2)C(=O)O)NC(=O)CNC(=O)[C@H](CC(C)C)NC(=O)CNC(=O)[C@H](CO)NC(=O)[C@H](CCC(N)=O)NC(=O)[C@H](C)NC(=O)CNC1=O` (FGGRIDRIGAQSGLG[Pen]NSFRY-OH; linker N-16 via X2): the figures for the IC50 in experiment [1] and in experiment [3] were 0.35 nM and 7.8 nM, respectively. For the same compound, the EC50 in experiment [2] is given as 6.8e-10 M 50ul-1.
As to `CC[C@H](C)[C@@H]1NC(=O)[C@H](CCCN=C(N)N)NC(=O)[C@H](CC(=O)O)NC(=O)[C@H]([C@@H](C)CC)NC(=O)[C@H](CCCN=C(N)N)NC(=O)CNC(=O)CNC(=O)[C@H](Cc2ccccc2)NC(=O)CCC=CC[C@@H](C(=O)N[C@@H](CC(N)=O)C(=O)N[C@@H](CO)C(=O)N[C@@H](Cc2ccccc2)C(=O)N[C@@H](CCCN=C(N)N)C(=O)N[C@@H](Cc2ccc(O)cc2)C(=O)O)NC(=O)CNC(=O)[C@H](CC(C)C)NC(=O)CNC(=O)[C@H](CO)NC(=O)[C@H](CCC(N)=O)NC(=O)[C@H](C)NC(=O)CNC1=O`, the results for the IC50 in experiment [1] and in experiment [3] were 0.63 nM and 51 nM, respectively. For the same compound, the EC50 in experiment [2] is recorded as 5.5e-10 M 50ul-1.
Consider `CC[C@H](C)[C@@H]1NC(=O)[C@H](CCCN=C(N)N)NC(=O)[C@H](CC(=O)O)NC(=O)[C@H]([C@@H](C)CC)NC(=O)[C@H](CCCN=C(N)N)NC(=O)CNC(=O)CNC(=O)[C@H](Cc2ccccc2)NC(=O)CCSCC[C@@H](C(=O)N[C@@H](CC(N)=O)C(=O)N[C@@H](CO)C(=O)N[C@@H](Cc2ccccc2)C(=O)N[C@@H](CCCN=C(N)N)C(=O)N[C@@H](Cc2ccc(O)cc2)C(=O)O)NC(=O)CNC(=O)[C@H](CC(C)C)NC(=O)CNC(=O)[C@H](CO)NC(=O)[C@H](CCC(N)=O)NC(=O)[C@H](C)NC(=O)CNC1=O` (FGGRIDRIGAQSGLG[hCys]NSFRY-OH; linker N-16 via X1), for which the IC50 in experiment [1] is 0.21 nM; in experiment [3] it was 7.8 nM. Further, the EC50 in experiment [2] amounted to 3.5e-10 M 50ul-1.
Consider `CC[C@H](C)[C@@H]1NC(=O)[C@H](CCCN=C(N)N)NC(=O)[C@H](CC(=O)O)NC(=O)[C@H]([C@@H](C)CC)NC(=O)[C@H](CCCN=C(N)N)NC(=O)CNC(=O)CNC(=O)[C@H](Cc2ccccc2)NC(=O)[C@@H](NC(=O)[C@H](CO)NC(=O)[C@@H](N)CO)CSSC[C@@H](C(=O)N[C@@H](CC(N)=O)C(=O)N[C@@H](CO)C(=O)N[C@@H](Cc2ccccc2)C(=O)N[C@@H](CCCN=C(N)N)C(=O)N[C@@H](Cc2ccc(O)cc2)C(=O)O)NC(=O)CNC(=O)[C@H](CC(C)C)NC(=O)CNC(=O)[C@H](CO)NC(=O)[C@H](CCC(N)=O)NC(=O)[C@H](C)NC(=O)CNC1=O` (H-SSCFGGRIDRIGAQSGLGCNSFRY-OH; disulfide 3-19) [listing 2 of 2 here], for which, in experiment [2], the EC50 is listed as 8.9e-11 M 50ul-1.
Take `CC[C@H](C)[C@H](NC(=O)[C@H](CCCN=C(N)N)NC(=O)[C@H](CC(=O)O)NC(=O)[C@@H](NC(=O)[C@H](CCCN=C(N)N)NC(=O)CNC(=O)CNC(=O)[C@H](Cc1ccccc1)NC(=O)N[C@@H](CC(=O)OC)C(=O)O)[C@@H](C)CC)C(=O)NCC(=O)N[C@@H](C)C(=O)N[C@@H](CCC(N)=O)C(=O)N[C@@H](CO)C(=O)NCC(=O)N[C@@H](CC(C)C)C(=O)NCC(=O)N[C@@H](CS)C(=O)N[C@@H](CC(N)=O)C(=O)N[C@@H](CO)C(=O)N[C@@H](Cc1ccccc1)C(=O)N[C@@H](CCCN=C(N)N)C(=O)N[C@@H](Cc1ccc(O)cc1)C(=O)O` ({OMe-βAsp-CO}-FGGRIDRIGAQSGLGCNSFRY-OH): the Electrolyte excretion in experiment [4] is on record as 38.1 uM sample-1; in experiment [5] it was 23.5 uM sample-1. For the same compound, the ED50 is more than 4 nM/min/kg in experiment [6] and more than 2 nM/min/kg in experiment [7]. The EC50 in experiment [2] was determined as 1.4e-10 M 50ul-1. In experiment [3], this compound showed an IC50 of 8.67 nM.

A word on the IC50: it is the concentration that inhibits the measured activity by half. High values mean a need for much substance, low ones inhibition by little substance.

The record behind these values is ChEMBL document CHEMBL1124824, “Synthesis and biological activity of atrial natriuretic factor analogues: effect of modifications to the disulfide bridge” (J Med Chem, 1990).
